Test results reported in article PMC6503841 (Nature chemical biology, 2018).
One block for each molecule: values may come before it. Where a SMILES comes first, the peptide text is derived from it. Where no end group is shown, it is not given here. The star is where a group is joined. Oxazole(5-CO) = O=C(c1cnco1)*; Crotonyl(E) = C/C=C/C(=O)*; 2Furoyl = O=C(c1ccco1)*; Cbz = O=C(OCc1ccccc1)*

What was measured:
AF9 YEATS [1] = biological target: T1, AF9 YEATS (Homo sapiens, UniProt P42568); test: isothermal titration calorimetry; format: binding; conditions: ITC Kd versus the crotonyl group (H3K9cr)
T1 sequence (P42568 1-138): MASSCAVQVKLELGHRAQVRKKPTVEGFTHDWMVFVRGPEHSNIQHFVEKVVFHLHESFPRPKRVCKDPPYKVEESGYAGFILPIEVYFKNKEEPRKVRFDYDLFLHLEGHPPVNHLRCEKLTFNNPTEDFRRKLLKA

[2] = tested on: YEATS domains of YEATS2 and GAS41; test: competitive photo-cross-linking assay, YEATS2 and GAS41 YEATS domains; format: binding, human; conditions: AF9 and ENL versus YEATS2 and GAS41; result in words
ENL YEATS = biological target: T2, ENL YEATS (Homo sapiens, UniProt Q03111); test: competitive photo-cross-linking assay, ENL YEATS; format: binding; conditions: comparing with AF9 YEATS
T2 sequence (Q03111 1-138): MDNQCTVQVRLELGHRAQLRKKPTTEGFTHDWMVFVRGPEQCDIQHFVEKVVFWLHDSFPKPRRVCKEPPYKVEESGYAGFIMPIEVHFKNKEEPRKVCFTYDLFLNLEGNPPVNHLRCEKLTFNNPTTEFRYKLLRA

MOLM-13 cells = test: RT-qPCR of mRNA levels in MOLM-13 cells; format: cell-based, human
ENL = biological target: T3, ENL (Homo sapiens, UniProt Q03111); test: cellular thermal shift assay; format: cell-based; conditions: MOLM-13, MV4;11, HEL cells, 50 μM, 12 h; 55 °C, 57 °C, and 59 °C
T3 sequence (Q03111 1-559): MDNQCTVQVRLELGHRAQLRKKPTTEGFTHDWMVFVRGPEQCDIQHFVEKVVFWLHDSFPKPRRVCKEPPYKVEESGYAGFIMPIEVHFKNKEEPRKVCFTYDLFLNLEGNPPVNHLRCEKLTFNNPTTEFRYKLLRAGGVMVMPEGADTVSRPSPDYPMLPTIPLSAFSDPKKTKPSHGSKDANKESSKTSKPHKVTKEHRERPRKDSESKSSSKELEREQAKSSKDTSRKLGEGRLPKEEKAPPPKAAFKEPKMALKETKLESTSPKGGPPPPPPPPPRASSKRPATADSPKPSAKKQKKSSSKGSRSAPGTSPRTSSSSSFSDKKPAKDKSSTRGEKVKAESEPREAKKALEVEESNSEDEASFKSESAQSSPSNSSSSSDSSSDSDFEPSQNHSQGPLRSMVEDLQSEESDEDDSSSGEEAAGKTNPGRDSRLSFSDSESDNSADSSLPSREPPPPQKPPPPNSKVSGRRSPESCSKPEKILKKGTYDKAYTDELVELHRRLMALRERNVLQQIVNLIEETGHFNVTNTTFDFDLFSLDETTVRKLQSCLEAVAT
Procedure, shortened: (§1)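 CETSA: MOLM-13 (Flag-ENL), MV4;11 or HEL cells were incubated with 50 μM test compound for 12 h, washed with PBS and resuspended in PBS with protease inhibitors (~3 million cells/100 μl). Aliquots were heated at indicated temperatures for 3 min, then held at room temperature for 3 min. Cells were lysed by two liquid-nitrogen freeze-thaw cycles and spun at 20,000×g for 20 min at 4 °C. Soluble supernatant was immunoblotted.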

endogenous AF9 [3] = biological target: T4, endogenous AF9 (Homo sapiens, UniProt P42568); test: competitive photo-cross-linking pull-down in nuclear extracts, AF9; format: binding
T4 sequence (P42568 1-568): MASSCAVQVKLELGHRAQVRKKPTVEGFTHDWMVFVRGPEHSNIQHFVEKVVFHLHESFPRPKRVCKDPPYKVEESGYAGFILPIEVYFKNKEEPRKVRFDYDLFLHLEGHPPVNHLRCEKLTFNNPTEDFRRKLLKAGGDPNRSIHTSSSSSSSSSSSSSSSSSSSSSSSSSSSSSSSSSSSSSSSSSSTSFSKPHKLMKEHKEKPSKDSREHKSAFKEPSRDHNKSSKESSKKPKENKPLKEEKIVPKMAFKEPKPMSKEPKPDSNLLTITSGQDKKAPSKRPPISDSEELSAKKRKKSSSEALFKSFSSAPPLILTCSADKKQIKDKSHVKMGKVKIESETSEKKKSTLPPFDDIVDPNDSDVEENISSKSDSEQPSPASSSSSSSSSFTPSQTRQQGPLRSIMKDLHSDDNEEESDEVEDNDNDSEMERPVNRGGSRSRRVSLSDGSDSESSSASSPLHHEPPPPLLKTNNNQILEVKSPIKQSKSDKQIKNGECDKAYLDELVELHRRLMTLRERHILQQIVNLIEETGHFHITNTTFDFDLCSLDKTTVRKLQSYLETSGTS

AF9 YEATS [4] = biological target: T1, AF9 YEATS; test: competitive photo-cross-linking assay; format: binding; conditions: compared with ENL YEATS
endogenous ENL = biological target: T5, endogenous ENL (Homo sapiens, UniProt Q03111); test: competitive photo-cross-linking pull-down in nuclear extracts, ENL; format: binding
T5 sequence (Q03111 1-559): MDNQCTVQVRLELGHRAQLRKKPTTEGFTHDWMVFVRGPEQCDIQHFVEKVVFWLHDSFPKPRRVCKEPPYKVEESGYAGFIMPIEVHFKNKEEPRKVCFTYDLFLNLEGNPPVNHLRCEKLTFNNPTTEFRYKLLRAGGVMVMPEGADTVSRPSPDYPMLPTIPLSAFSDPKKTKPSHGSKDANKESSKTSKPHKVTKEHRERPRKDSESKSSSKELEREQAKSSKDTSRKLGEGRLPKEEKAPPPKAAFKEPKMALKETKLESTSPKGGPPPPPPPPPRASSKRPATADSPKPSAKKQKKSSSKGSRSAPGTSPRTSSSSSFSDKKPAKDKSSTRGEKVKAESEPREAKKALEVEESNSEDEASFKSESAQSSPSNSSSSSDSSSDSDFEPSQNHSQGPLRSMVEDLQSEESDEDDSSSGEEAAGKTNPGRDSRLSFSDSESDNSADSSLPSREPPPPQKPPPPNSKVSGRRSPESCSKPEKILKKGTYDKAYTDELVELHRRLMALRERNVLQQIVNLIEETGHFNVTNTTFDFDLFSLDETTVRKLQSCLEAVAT

endogenous AF9 [5] = biological target: T4, endogenous AF9; test: cellular thermal shift assay; format: cell-based; conditions: MOLM-13, MV4;11, HEL cells, 50 μM, 12 h
Procedure, shortened: as §1

[6] = tested on: ENL at HOXA10, MYB, MYC and MEIS1 in MOLM-13 cells; test: ChIP-qPCR of ENL at target genes; format: cell-based, human; conditions: MOLM-13 (Flag-ENL) cells, 50 μM, 24 hours
Procedure, shortened: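 MOLM-13 (Flag-ENL) cells (about 20 million) were treated with or without 50 μM test compound for 24 h, cross-linked with formaldehyde for 10 min at room temperature and quenched with glycine. Chromatin was sonicated to 600–800 bp. 50 μg chromatin (5 μg input) was immunoprecipitated overnight at 4 °C with anti-FLAG M2 magnetic beads, washed, eluted and reverse cross-linked. DNA was measured by qPCR as percentage of input, n = 4 (HOXA10) or 3 (others).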

[7] = biological target: ENL YEATS domain, ENL (1–138) (human) (UniProt Q03111); test: cross-linking
[8] = biological target: T6, AF9 YEATS domain, AF9 (1–138) (human, UniProt P42568 1-138); test: ITC
T6 sequence (looked up): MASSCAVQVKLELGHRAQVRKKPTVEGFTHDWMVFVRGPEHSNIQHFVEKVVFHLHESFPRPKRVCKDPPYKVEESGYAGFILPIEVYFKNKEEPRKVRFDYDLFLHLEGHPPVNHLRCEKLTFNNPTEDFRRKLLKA

[9] = biological target: T6, AF9 YEATS domain, AF9 (1–138); test: cross-linking
[10] = biological target: T7, ENL YEATS domain, ENL (1–138) (human, UniProt Q03111 1-138); test: cross-linking
T7 sequence (looked up): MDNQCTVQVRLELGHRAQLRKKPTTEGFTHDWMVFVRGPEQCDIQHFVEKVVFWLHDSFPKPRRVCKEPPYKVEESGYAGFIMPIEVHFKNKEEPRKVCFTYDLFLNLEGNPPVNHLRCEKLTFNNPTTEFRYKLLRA

[11] = nuclear extracts of HeLa S3 and MOLM-13 (Flag-ENL), result in words

binding enhancement (AF9 YEATS [1]): 4.5 fold
Molecule: C[C@H](NC(=O)[C@@H](NC(=O)[C@H](CCC(N)=O)NC(=O)[C@@H](N)CCCCN)[C@@H](C)O)C(=O)N[C@@H](CCCNC(=N)N)C(=O)N[C@@H](CCCCNC(=O)c1ccco1)C(=O)N[C@@H](CO)C(=O)N[C@H](C(=O)NCC(=O)NCC(N)=O)[C@@H](C)O [XL-07] (H-KQTARK(2Furoyl)STGG-NH2; N-terminus and C-terminus assumed)

lower potency against ENL YEATS (ENL YEATS): 5 fold
Molecule: C[C@H](NC(=O)[C@@H](NC(=O)[C@H](CCC(N)=O)NC(=O)OCc1ccccc1)[C@@H](C)O)C(=O)N[C@@H](CCCNC(=N)N)C(=O)N[C@@H](CCCCNC(=O)c1ccco1)C(N)=O [XL-07i]
selectivity among YEATS domains [2]: more selective toward the YEATS domains of AF9 and ENL over YEATS2 and GAS41

binding enhancement (AF9 YEATS [1]): 14.7 fold
Molecule: C[C@H](NC(=O)[C@@H](NC(=O)[C@H](CCC(N)=O)NC(=O)[C@@H](N)CCCCN)[C@@H](C)O)C(=O)N[C@@H](CCCNC(=N)N)C(=O)N[C@@H](CCCCNC(=O)c1cnco1)C(=O)N[C@@H](CO)C(=O)N[C@H](C(=O)NCC(=O)NCC(N)=O)[C@@H](C)O [XL-13] (H-KQTARK(Oxazole(5-CO))STGG-NH2; N-terminus and C-terminus assumed)

thermal stability of ENL (soluble protein) (ENL): higher abundance of soluble ENL proteins
enrichment of AF9 (endogenous AF9 [3]; [11]): little effects
inhibition at 2 µM (endogenous AF9 [3]; read-out: inhibition of enrichment of AF9): ~3%
weaker inhibition against AF9 YEATS (AF9 YEATS [4]): 4.5 fold
photo-H3K9cr-induced enrichment of ENL (endogenous ENL; [11]): significantly inhibited
inhibition at 2 µM (endogenous ENL; read-out: inhibition of photo-H3K9cr-induced enrichment of endogenous ENL): ~50%
thermal stability of endogenous AF9 (endogenous AF9 [5]): almost no differences
Molecule: C[C@H](NC(=O)OCc1ccccc1)C(=O)N[C@@H](CCCNC(=N)N)C(=O)N[C@@H](CCCCNC(=O)c1cnco1)C(N)=O [XL-13m]
transcription levels of HOXA10, MYB, MYC and MEIS1 (MOLM-13 cells; MOLM-13 (Flag-ENL) cells, 50 μM, 24 hours): significant loss in the transcription levels
transcription suppression of MYC and HOXA9 (MOLM-13 cells; co-treatment of XL-13m (50 μM) and EPZ-5676 (500 nM), 72 hours): enhanced effect on the transcription suppression
abundance of ENL at HOXA10, MYB, MYC and MEIS1 [6]: decreases in the abundance of ENL

weaker inhibition against AF9 YEATS (AF9 YEATS [4]): 6.1 fold
Molecule: C[C@H](NC(=O)OCc1ccccc1)C(=O)N[C@@H](C)C(=O)N[C@@H](CCCNC(=N)N)C(=O)N[C@@H](CCCCNC(=O)c1cnco1)C(N)=O [XL-13n] (Cbz-AARK(Oxazole(5-CO))-NH2)

IC50 [7]: 3300 nM
Molecule: XL-13l (dipeptide with only the RK signature motif, 5-oxazolecarbonyl at K27)

Kd [8]: 14700 nM
IC50 [9]: 6000 nM
B1: H3K9cr peptide (histone H3 residues 4–13, Lys 9 crotonylated) (peptide, UniProt P68431 5-14, looked up)
peptide: KQTARK(Crotonyl(E))STGG

Kd [8]: 130 nM
fold lower potency than against AF9 YEATS [10]: 2.9 fold
IC50 [9]: 240 nM
B2: XL-13a (XL-07i with the 2-furancarbonyl group replaced by a 5-oxazolecarbonyl group) (peptide)
peptide: Cbz-QTARK(Oxazole(5-CO))

IC50 [9]: 4500 nM
B3: XL-07h (pentapeptide with the QTARK sequence) (peptide)
peptide: QTARK(2Furoyl)

Kd [8]: 330 nM
fold lower potency than against AF9 YEATS [10]: 5 fold
IC50 [9]: 260 nM
B4: XL-07i (pentapeptide XL-07h, QTARK, N-terminus capped with a carboxybenzyl group; 2-furancarbonyl lysine) (peptide)
peptide: Cbz-QTARK(2Furoyl)
